Assay outcomes from PubChem BioAssay.
Measles CPE: protection of cells from measles virus; protection (pct of control), % at 4 µM; AID 841; Measles virus-infected cells, CPE protection, absorbance; actives 1.5% (n = 140,000); in the data active = protection mostly above about 24%, no sharp cut-off; inactive = mostly below about 26%
Redox H2O2 prof: compounds producing H2O2 with reducing agent – biochemical, NIH compound library profiling, artefact control for MLSCN library redox annotation, primary screen. DTT-dependent redox cycling H2O2, phenol red/HRP absorbance; 100% = 100 µM peroxide control, 0% = buffer. activation, % at 10 µM. actives 0.03% (n = 200,000);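 active = activation of at least 50% relative to the plate's high and low controls in the primary single-dose screen; inactive = activation below 50%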;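 also: compound incubated with DTT at 0.8 mM final as the reducing agent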
FLuc act counter: firefly luciferase counter-screen for stimulation assays | P08659 | ATPlite luciferase biochemical, luminescence, 10 min; 0 = ATP-free wells, 1 = DMSO control | activation factor at 10 µM | 200,000 tested, under 10 active | AID 1027;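 active = luciferase activation factor, scaled between plate controls, of at least 2 with compound at 10 µM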
Target sequence (P08659 whole entry, looked up): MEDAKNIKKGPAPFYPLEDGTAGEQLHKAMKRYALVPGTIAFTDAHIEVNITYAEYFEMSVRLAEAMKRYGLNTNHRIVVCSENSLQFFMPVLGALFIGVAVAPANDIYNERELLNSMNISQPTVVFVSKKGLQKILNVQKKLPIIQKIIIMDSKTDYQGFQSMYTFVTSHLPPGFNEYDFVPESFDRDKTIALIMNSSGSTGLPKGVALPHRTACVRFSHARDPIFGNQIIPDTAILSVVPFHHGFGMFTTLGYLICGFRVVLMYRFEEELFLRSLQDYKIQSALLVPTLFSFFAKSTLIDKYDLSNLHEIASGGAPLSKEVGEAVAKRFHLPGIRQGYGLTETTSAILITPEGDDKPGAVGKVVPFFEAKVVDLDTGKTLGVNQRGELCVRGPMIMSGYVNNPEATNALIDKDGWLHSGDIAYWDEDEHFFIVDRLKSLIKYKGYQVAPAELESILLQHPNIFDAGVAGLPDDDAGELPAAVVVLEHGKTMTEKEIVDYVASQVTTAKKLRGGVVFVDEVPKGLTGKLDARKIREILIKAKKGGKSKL
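test system = cell-free luciferase reagent | medium = PBS as buffer for the ATP substrate | dosing = test compounds dosed from 2 mM stocks in 100% DMSO | incubation = 10 min at ambient temperature | detection = luminescence measurement of luciferase light output | benchmarks = low control with PBS replacing ATP, high control enzyme plus ATP without compound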
FLuc inh counter: inhibits firefly luciferase, flagging false hits in luciferase inhibition screens; P08659; ATPLite firefly luciferase biochemical luminescence, 10 min; inhibition, % at 10 µM; actives 1.5% (n = 200,000); AID 1006;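 active = inhibition above about 50% when tested at 10 µM, limit read from the data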
ABCB1 inh: blocks JC-1 efflux by human ABCB1 transporter | inhibition, % at 6.6 µM | P08183 | actives 0.067% (n = 190,000) | CCRF-Adr cells, flow cytometry | AID 1326; in the data active = inhibition above about 40%;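 also: 0% = vehicle and 100% = reference inhibitor; higher value means more JC-1 retained so stronger ABCB1 efflux block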
ABCG2 block: blocks JC-1 efflux by human ABCG2 transporter. Q9UNQ0. IgMXP3 cells, flow cytometry. inhibition, % at 6.6 µM. actives 0.1% (n = 190,000);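 active = inhibition above 80%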;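 also: 0% = DMSO and 100% = nicardipine control wells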
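Test system: ABCG2 IgMXP3 and barcoded ABCB1 CCRF-Adr cell mix; Schedule: cells with compound and JC-1, 10 min at 25 °C, rotating, no wash; Technique: flow cytometry of retained JC-1 fluorescence; Measure: % inhibition of efflux relative to nicardipine and DMSO; Controls: nicardipine high and DMSO low controls.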
An asterisk follows results filed as active; . = not tested or not shown. Hits are enriched below; roughly 2.7% of the tested compounds scored in any of these assays.

SMILES	Measles CPE	Redox H2O2 prof	FLuc act counter	FLuc inh counter	ABCB1 inh	ABCG2 block
O=C(O)CC(NC(=O)OCc1ccccc1)c1ccccc1 (configuration not stated)	20.0*	-1.8	1	-3.2	0.2	0.5
COc1ccc(CCNC(=O)C2CCN(S(=O)(=O)c3cccc4nsnc34)CC2)cc1OC	5.2	0.4	1.1	-7.8	0.1	1.3
CC1=CN2C(=N)/C(=C/c3ccco3)C(=O)N=C2S1	6.4	0.3	0.1	91.7*	0.2	6.6
Cc1cc(C)nc(/N=C(\N)N2CCc3ccccc32)n1	.	-0.3	0.9	10.5	-0.4	0.6
O=C1NC2(CCCCC2)C(=O)N1Cc1ccc([N+](=O)[O-])cc1	15.0	.	1	-3.6	0.6	17.0
COc1ccc(-c2cc(=O)c3cc(F)ccc3[nH]2)cc1	5.3	0.8	0.9	9.1	0.7	4.0
O=C(COC(=O)c1cccs1)NCc1ccc2c(c1)OCO2	96.9*	0.4	1	-3.7	0.7	2.0
CCCC1=NN(c2ccc([N+](=O)[O-])cc2)C(=O)/C1=C/N(C)C	12.3	0.1	1	-2.7	0.8	27.4
CCCCNC(=S)Nc1ccccc1Cc1ccccc1	.	-0.7	1	-0.1	0.8	2.8
COc1ccc(CCNC(=O)CCCn2nc(C)c([N+](=O)[O-])c2C)cc1OC	.	-1.4	1	4.3	0.5	7.2
O=C(N=Nc1c(O)[nH]c2ccccc12)c1ccco1	.	3.4	0.2	75.4*	-0.1	2.8
O=C(Nc1ccc2c(c1)CCC2)c1ccc(F)cc1	13.5	0.5	0.3	69.5*	0.4	18.4
CCOc1ccc(C(C)=O)cc1Cn1nc(C(=O)O)c2ccccc2c1=O	50.4*	0.0	1	-2.4	0.6	5.2
O=C(OCCCN=C1NS(=O)(=O)c2ccccc21)c1ccccc1F	20.2	2.1	1	-2.7	0.1	2.0
O=C(NCC1CCCO1)c1c(O)c2cccc3c2n(c1=O)CCC3 (configuration not stated)	6.1	0.1	1.1	-6.7	1.1	19.5
CCOC(=O)c1c(C)[nH]c(C)c1C(=O)COC(=O)c1ccc(S(=O)(=O)N(CC)CC)cc1	51.1*	-3.3	1.1	-7.8	-2.1	2.6
O=C(CSc1ncnc2ccccc12)c1ccco1	.	-0.5	0.2	81.2*	0.1	3.4
Cc1nc2ccccn2c1C(=O)/C=C/c1cccc([N+](=O)[O-])c1	.	-2.0	1.1	-8.2	0.4	0.4
CC(=O)c1ccc(O)c(CSC2=NCCS2)c1	.	0.6	1	-4.0	0.2	2.6
COc1cccc(/C=N/Nc2ccc(C(=O)O)cc2)c1O	.	0.9	0.2	83.4*	-0.3	1.2
O=C(Nc1ccc2c(c1)OCCO2)c1ccc2ccccc2n1	.	0.0	0.4	61.7*	-0.3	0.7
C=CCn1c(SCC(=O)N2CC(=O)Nc3ccccc32)nc2scc(-c3cccs3)c2c1=O	80.5*	-2.8	1	-3.0	6.2	7.6
CCOC(=O)c1cc2sccc2n1CC(=O)N1CCc2ccccc21	24.8	2.6	1.1	-5.9	1.4	4.4
COc1cc2c(cc1OC)C(c1ccc(-c3ccc(Cl)cc3Cl)o1)=NCC2	36.8	-8.6	1	-1.1	1.2	2.6
CC(=O)NCCOc1ccc2oc3ccccc3c2c1	47.1*	-2.8	1	2.9	0.6	5.7
SMILES	Measles CPE	Redox H2O2 prof	FLuc act counter	FLuc inh counter	ABCB1 inh	ABCG2 block
CCOC(CCNC(=O)c1cn(-c2cccc(C)n2)cn1)OCC	33.6*	1.8	1	-2.7	1.1	12.3
CC(C)COc1ccc(-c2nnc(-c3ccco3)o2)cc1	14.6	-0.3	0.4	60.3*	-0.3	19.0
CCOC(=O)c1ccc(N/C=C/C(=O)c2ccc(OC)c(OC)c2)cc1	1.8	2.4	1	-4.3	0.6	2.5
C=CCOc1ccccc1CNc1ccc2c(c1)OCCO2	.	0.0	0.3	74.4*	1.1	13.4
O=C(COc1ccc(Br)cc1)N1CCN(c2ccccc2)CC1	35.4*	-0.3	1	-3.4	0.6	2.3
CC1(C)CC(c2nc(-c3ccc([N+](=O)[O-])cc3)cs2)CCO1 (configuration not stated)	.	-0.7	1	-0.1	1.1	12.7
O=C(N/C(=C\c1ccc(Br)cc1)C(=O)N1CCCC1)c1ccccc1F	.	0.1	1	-4.4	0.1	0.0
CCNC(=S)NNC(=O)c1cc(-c2ccc(OC)cc2)nc2ccccc12	16.9	-0.1	0	96.2*	0.0	-0.1
O=C(OCC(=O)N1CCN(C(=O)c2ccco2)CC1)c1cc(-c2cccc(Br)c2)nc2ccccc12	3.2	-0.2	0.9	6.7	8.0	9.1
O=C(Nc1sc2c(c1C(=O)O)CCCCC2)c1ccccc1	.	0.3	0.3	71.8*	-0.3	0.2
O=C(Nc1ccc(OC(F)F)c(Cl)c1)Nc1ccc2c(c1)OCO2	41.4*	2.0	1	0.8	0.0	1.4
O=C(NC(=S)Nc1ccc2c(c1)OCCO2)c1ccccc1	12.3	-5.0	0.3	68.3*	0.2	0.9
COc1ccccc1C1N(c2ccc(Cl)cc2)C(=O)C2CCCN21 (configuration not stated)	6.2	-0.9	1	1.8	0.9	1.8
O=C(CSc1cccc[n+]1[O-])Nc1cc([N+](=O)[O-])ccc1Cl	.	-0.1	1	0.0	1.0	39.6
O=[N+]([O-])c1ccccc1NCCNS(=O)(=O)c1ccc(Cl)cc1	19.1	-0.6	1	-3.2	0.9	13.4
COc1ccc(N2CCN(C(CNC(=O)C(=O)NCc3cccs3)c3ccco3)CC2)cc1 (configuration not stated)	.	-1.4	1.1	-5.9	0.4	1.6
Cc1nn(C)cc1C(C)Nc1nc2nonc2nc1N1CCCCC1 (configuration not stated)	.	1.1	1.1	-7.4	1.5	2.2
CC(C)(O)C#Cc1ccccc1C(=O)NC(CC(N)=O)C(=O)O (configuration not stated)	65.0*	3.1	1.1	-7.6	0.1	0.2
CCOc1ccc(N(C(C)C(=O)N/N=C(\C)c2cccc(NC(=O)c3ccccc3)c2)S(C)(=O)=O)cc1 (configuration not stated)	13.5	2.8	1.1	-9.9	1.7	3.5
O=C(Nc1ccc(Br)cc1)c1ccc(Br)c(S(=O)(=O)Nc2cccnc2)c1	45.5*	-0.4	1	2.7	-0.6	-3.7
CCOC(=O)Cc1cc(=O)n2[nH]c(-c3ccc(C)cc3)cc2n1	2.1	0.0	0.5	53.7*	0.3	2.0
Cc1cc(C(C)(C)C)cc(S(=O)(=O)Nc2ccc(O)c(C(=O)O)c2)c1C	36.0*	0.0	1.1	-5.6	0.0	-0.5
CC(C)(C)N1CC(C(=O)O)CC1=O (configuration not stated)	.	0.5	1	-2.4	0.5	7.2
C=CCn1c(C)cc(C(=O)COc2nncc3ccccc23)c1C	45.6*	-0.7	0.8	18.6	0.3	1.7
CN1CCN(c2nc3c(c(=O)[nH]c(=O)n3C)n2CC(N)=O)CC1	28.6*	2.0	1.1	-6.0	-0.5	44.2
